Test results as given in PubChem BioAssay.
Active and inactive are the calls of the source.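 Rule for the calls, unless noted: active = GFP response above 150% of the DMSO level; inconclusive = fewer than 70 events counted for a yeast strain; inactive = the rest.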

Legend:
[1] = RPL19A-GFP modulators, yeast TOR pathway, confirmation, cell-based, S. cerevisiae, flow cytometry, cherry picks, mother/daughter gates (AID 2270;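 active = GFP response below 50% of the DMSO control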); details: S. cerevisiae RPL19A-GFP strain, 3 h, at 10 µM, stronger effect = lower value, 100 = same GFP as DMSO wells
[2] = LAP4-GFP expression modulators in yeast, confirmation, cell-based, cherry picks, flow cytometry, mother/daughter gates (AID 2271;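 active = GFP response above 150% of the DMSO control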;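 note: ratio of sample to DMSO plate mean so 100% equals DMSO level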); details: S. cerevisiae LAP4-GFP strain, 3 h, at 10 µM, stronger effect = higher value, 100 means same as DMSO control
Outline: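 Test system: GFP-fusion yeast strain / Amount: 0.2 OD600 cells / Buffer or medium: SC medium / Dosing: 10 µM single dose / Incubation: compound exposure 3 h at 30 °C, end-over-end rotation / Detection: HT flow cytometry, GFP fluorescence channel / Evaluation: median GFP fluorescence as percent of plate-mean DMSO wells / Control set: DMSO-only negative wells, rapamycin 400 ng/mL positive wells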

[3] = modulators of MEP2-GFP levels in yeast, confirmation, S. cerevisiae, flow cytometry GFP, cherry picks (AID 2272;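 active = GFP response above 150% of the DMSO control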;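 note: ratio of well signal to plate DMSO mean so 100% equals DMSO level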); details: S. cerevisiae MEP2-GFP strain, 3 h, at 10 µM, stronger effect = higher value
[4] = AGP1-GFP expression modulators, hit retest, confirmation, cell-based, flow cytometry, S. cerevisiae, cherry picks (AID 2273);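 note: median GFP channel fluorescence over the whole cell population gate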; details: S. cerevisiae AGP1-GFP strain, 3 h, at 10 µM
[5] = modulators of CIT2-GFP expression in yeast, confirmation, S. cerevisiae, GFP fusion, cherry picks, mother/daughter gates (AID 2274); details: S. cerevisiae CIT2-GFP strain, flow cytometry, 3 h, at 10 µM, stronger effect = higher value
[6] = measured here: daughter cell gate
[7] = measured here: mother cell gate
[8] = measured here: daughter cell gate response
[9] = measured here: mother cell gate response

SMILES	GFP response vs DMSO [1]	GFP response vs DMSO [1, 6] [%]	GFP response vs DMSO [1, 7] [%]	GFP response relative to DMSO [2]	GFP response relative to DMSO [2, 8] [%]	GFP response relative to DMSO [2, 9] [%]	GFP response vs DMSO [3]	GFP response, % of DMSO [4]	GFP response, % of DMSO [5]	GFP response, % of DMSO [5, 6] [%]	GFP response, % of DMSO [5, 7] [%]
O=C1CC(c2ccccc2)CN1S(=O)(=O)c1ccccc1 (centres undefined)	98.4% (inactive)	96.4	98.9	97.9% (inactive)	99.2	97.2	105% (inactive)	101% (inactive)	103% (inactive)	103	103
CC(C)NC(=O)c1ccccc1-c1nc(-c2ccccc2Cl)no1	97.2% (inactive)	96.7	98	107% (inactive)	103	108	97.8% (inactive)	98.5% (inactive)	91.3% (inactive)	93.2	90.2
CCCCC1OC23CCCCC2C(C#N)(C(=N)O3)C1(C#N)C#N (centres undefined)	101% (inactive)	100	96.8	118% (inactive)	117	111	176% (active)	103% (inactive)	119% (inactive)	103	98.7
Cn1nnnc1N=N/C(=N/Nc1ccccc1)c1ccccc1	97.6% (inactive)	96.1	97.3	110% (inactive)	107	115	94.7% (inactive)	89.5% (inactive)	87.2% (inactive)	88.4	85.8
c1ccc(Cn2ncc3ccccc32)cc1	100% (inactive)	101	101	94.2% (inactive)	92.2	93.6	99.5% (inactive)	96.2% (inactive)	97.8% (inactive)	98.3	96.8
CCN(CC)C(=O)c1ccc2c3c(cccc13)C(=O)N(CCc1ccc(OC)c(OC)c1)C2=O	98.8% (inactive)	99.3	98.8	108% (inactive)	97.9	109	99.5% (inactive)	95.2% (inactive)	96.4% (inactive)	98.3	94.5
Clc1ccccc1N=C1NN=C(c2cccs2)CS1	96.8% (inactive)	93.4	95.7	108% (inactive)	106	113	90.5% (inactive)	98.8% (inactive)	90.1% (inactive)	88.4	89.5
Cc1cc(C)c(OCC(=O)Nc2nc(-c3ccccn3)cs2)c(C)c1	98.6% (inactive)	98.3	98.8	121% (inactive)	115	126	103% (inactive)	95.8% (inactive)	92.2% (inactive)	95.2	88.8
N/C(=N\OC(=O)c1cc(Br)ccc1Cl)c1ccccn1	101% (inactive)	98.7	97.7	133% (inactive)	125	135	110% (inactive)	93.2% (inactive)	112% (inactive)	105	114
N#Cc1cc([N+](=O)[O-])c(-n2nnc3ccccc32)c([N+](=O)[O-])c1	92.8% (inactive)	94.7	88.8	172% (active)	149	184	90.5% (inactive)	98.2% (inactive)	100% (inactive)	99.2	93.2
Cc1cccc(/C(N)=N/OC(=O)C23CC4CC(CC(C4)C2)C3)c1	102% (inactive)	101	101	113% (inactive)	108	119	108% (inactive)	85% (inactive)	123% (inactive)	111	127
O=C(OCc1cc(Cl)ccc1OC(F)F)c1ccc([N+](=O)[O-])o1	97% (inactive)	99.8	94	114% (inactive)	110	120	100% (inactive)	95.7% (inactive)	95.2% (inactive)	98.1	92.3
O=C1c2ccsc2SCCN1Cc1ccc(Cl)cc1Cl	96% (inactive)	94.2	95.5	108% (inactive)	107	110	94.7% (inactive)	98.2% (inactive)	90.1% (inactive)	90.2	91.9
COC(=O)c1ccc(Sc2ccccn2)c([N+](=O)[O-])c1	97.8% (inactive)	101	97.7	99.5% (inactive)	101	100	109% (inactive)	98% (inactive)	105% (inactive)	105	104
Cc1ccccc1C(=O)NNC(=S)NC(=O)c1ccc(Cl)cc1Cl	104% (inactive)	105	104	143% (inactive)	124	140	118% (inactive)	97.1% (inactive)	101% (inactive)	109	94.5
Cn1c(=O)c2ccccc2n(Cc2cccc(F)c2)c1=O	97.6% (inactive)	97.8	97.3	104% (inactive)	101	105	103% (inactive)	101% (inactive)	94.4% (inactive)	95.8	93.8
CSC1=NC(=O)/C(=C/c2ccc(SC)cc2)S1	95.1% (inactive)	78	92.5	138% (inactive)	115	134	110% (inactive)	107% (inactive)	75% (inactive)	78.1	70.3

SMILES	GFP response vs DMSO [1]	GFP response vs DMSO [1, 6] [%]	GFP response vs DMSO [1, 7] [%]	GFP response relative to DMSO [2]	GFP response relative to DMSO [2, 8] [%]	GFP response relative to DMSO [2, 9] [%]	GFP response vs DMSO [3]	GFP response, % of DMSO [4]	GFP response, % of DMSO [5]	GFP response, % of DMSO [5, 6] [%]	GFP response, % of DMSO [5, 7] [%]
O=C(CSc1cccc[n+]1[O-])c1cc2ccccc2o1	104% (inactive)	107	103	138% (inactive)	126	137	109% (inactive)	97.2% (inactive)	107% (inactive)	111	104
COc1cc(/C=C2\N=C(c3c(-c4ccccc4)noc3C)OC2=O)ccc1OC(C)=O	98.6% (inactive)	100	98.9	91.5% (inactive)	92.8	89.7	100% (inactive)	99.3% (inactive)	103% (inactive)	103	101
Cc1cccc2nc(-c3cccnc3)c(NCCC(C)C)n12	98.8% (inactive)	99.8	99.6	89% (inactive)	89.5	92.1	107% (inactive)	98.5% (inactive)	96.5% (inactive)	99.7	94.4
CCOC(=O)/C=C1\SCC(=O)N1Cc1nnc(-c2ccccc2Br)o1	96.2% (inactive)	97.6	96.4	90.2% (inactive)	89.6	90.8	100% (inactive)	100% (inactive)	99.7% (inactive)	101	99.7
O=C(O)Cc1sc(Nc2ccccc2)nc1-c1cccs1	97.8% (inactive)	98	97.9	149% (inactive)	144	156	110% (inactive)	99.7% (inactive)	104% (inactive)	104	103
Cc1ccc(C2CC(c3ccco3)=NN2S(C)(=O)=O)cc1 (centres undefined)	97.2% (inactive)	97	97.1	105% (inactive)	102	104	106% (inactive)	93.8% (inactive)	96.4% (inactive)	98.3	95.6
O=C(N/N=C/c1cccc(Oc2ccccc2)c1)c1ccncc1	96.7% (inactive)	97.3	95.4	107% (inactive)	99	108	103% (inactive)	103% (inactive)	95.8% (inactive)	97.6	96
CC1(C)CC(=O)C(C(C2=C(O)CC(C)(C)CC2=O)c2cccs2)C(=O)C1 (centres undefined)	100% (inactive)	103	101	100% (inactive)	102	100	97.5% (inactive)	94.3% (inactive)	101% (inactive)	102	99.1
Cc1cccc(OCCCSc2nc3ccc(C)cc3[nH]2)c1	92% (inactive)	89.2	92.2	124% (inactive)	115	127	94.7% (inactive)	91.6% (inactive)	79.9% (inactive)	77.5	82.1
OCc1ccccc1SSc1ccccc1CO	101% (inactive)	99.2	98.5	149% (inactive)	137	156	100% (inactive)	104% (inactive)	103% (inactive)	101	99.8
Cc1nc(Sc2ccc(Cl)cc2)c(C#N)c(C)c1[N+](=O)[O-]	100% (inactive)	100	98.2	91.8% (inactive)	94.4	91.3	108% (inactive)	94.3% (inactive)	104% (inactive)	105	103
Cc1ccc(NC(=S)N/N=C/c2c(C)[nH]c3ccccc23)cc1	97.4% (inactive)	97	97.9	101% (inactive)	93.6	104	104% (inactive)	90.1% (inactive)	104% (inactive)	108	100
Cc1nonc1C(=O)N/N=C/c1ccc([N+](=O)[O-])o1	100% (inactive)	101	101	111% (inactive)	109	113	105% (inactive)	106% (inactive)	105% (inactive)	105	104
O=C(c1ccccn1)c1conc1C(=O)c1ccc(Br)cc1	98.2% (inactive)	93.9	102	204% (active)	159	213	153% (inactive)	105% (inactive)	139% (inactive)	126	147
Cc1ccc(-c2ccc(CCC(=O)O)o2)cc1	102% (inactive)	95.9	101	147% (inactive)	139	150	95.7% (inactive)	94.8% (inactive)	90% (inactive)	85	90.2
CC(Oc1ccc(Cl)cc1)C(=O)NNC(=S)NC(=O)c1ccco1 (centres undefined)	99.6% (inactive)	97.1	97.2	227% (active)	112	205	128% (inactive)	115% (inactive)	106% (inactive)	88.4	93.2
C=CCn1c(=O)c(C(=O)Nc2ccccc2C(=O)OCC)c(O)c2ccccc21	100% (inactive)	101	101	87.2% (inactive)	86.4	89.7	99.5% (inactive)	101% (inactive)	96.4% (inactive)	96.4	95.6
